Sampled rows, rich in hits. Any-hit rate of the full collection: about 2.5%.
SENP6 block = SENP6 protease inhibition; inhibition, % at 10 µM; actives 1.8% (n = 330,000); Q9GZR1; Recombinant SENP6 catalytic domain, aminoluciferin luminescence;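 active = inhibition above about 50% at the single tested dose, limit read from the data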;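 also: plate controls were DMSO wells with enzyme for no effect and DMSO wells lacking enzyme for full effect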
SENP8 block-1 = inhibitors of human SENP8 protease; inhibition, % at 10 µM; purified SENP8, Z-RLRGG-aminoluciferin cleavage, luminescence; actives 1.2% (n = 330,000); AID 2540; in the data active = inhibition above about 50%
SENP8 block-2 = inhibitors of human SENP8 protease; AID 602440; Q96LD8; actives 0.64% (n = 360,000); inhibition, % at 20 µM; recombinant SENP8, Nedd8 substrate fluorescence; in the data active = inhibition mostly above about 40%, no sharp cut-off; inactive = mostly below about 27%
SENP7 block = blocks the human protease SENP7 | Q9BQF6 | recombinant SENP7, Z-RLRGG-aminoluciferin luminescence, 40 min | inhibition, % at 5 µM | actives 1.5% (n = 330,000) | AID 434973;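 active = inhibition above about 50% at the single test dose, limit read from the data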;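 also: plate controls were DMSO with enzyme for no effect and no enzyme buffer wells for full effect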
Target sequence (Q9BQF6 706-1050 limits assumed): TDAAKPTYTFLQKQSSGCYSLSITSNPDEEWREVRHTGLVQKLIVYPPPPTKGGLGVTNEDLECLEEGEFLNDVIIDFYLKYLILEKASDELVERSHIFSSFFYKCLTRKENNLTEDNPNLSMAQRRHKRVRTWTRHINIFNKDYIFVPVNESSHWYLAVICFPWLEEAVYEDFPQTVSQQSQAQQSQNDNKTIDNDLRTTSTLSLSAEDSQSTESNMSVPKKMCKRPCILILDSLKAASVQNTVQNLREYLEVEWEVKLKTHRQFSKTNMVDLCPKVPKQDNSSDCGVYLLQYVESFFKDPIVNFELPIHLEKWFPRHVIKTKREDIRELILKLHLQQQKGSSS
SENP1 FRET inh = SENP1 (human) catalytic domain inhibition. AID 624204. actives 0.21% (n = 360,000). Q9P0U3. inhibition, % at 10 µM. recombinant SENP1 catalytic domain, CyPet-SUMO1-YPet FRET cleavage;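 active = inhibition at least 30% at 10 µM, raw YFP signal under a set limit, fluorescence ratio 0.5 to 1.5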;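 also: 0% = enzyme with DMSO and 100% = no enzyme wells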
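Test system: human SENP1 catalytic domain; medium: Tris pH 8 buffer plus EDTA, NaCl, BME, BSA, NP40, catalase; incubation: 50 min reaction at room temperature; technique: FRET, CFP and YFP emission; controls: no-enzyme low control and enzyme-plus-DMSO high control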
SENP8 confirm = human SENP8 inhibition, confirmed | actives 40% (n = 6,200) | Recombinant SENP8, Z-RLRGG-aminoluciferin luminescence, 60 min | inhibition, % at 12.5 µM | shares compounds with SENP7 block;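 active = mean inhibition across replicates above about 50%, limit read from the data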
SENP6 confirm = confirmation of human SENP6 protease inhibitors. shares compounds with SENP7 block. recombinant SENP6, Z-RLRGG-aminoluciferin luminescence. inhibition, % at 12.5 µM. actives 58% (n = 6,200). AID 488915
SENP7 conf = human SENP7 inhibition, confirmed; shares compounds with SENP7 block; recombinant SENP7, Z-RLRGG-aminoluciferin luminescence, 40 min; inhibition, % at 12.5 µM; actives 69% (n = 6,200); AID 488917
Casp3 select = caspase-3 inhibition (SENP selectivity assay); shares compounds with SENP7 block; purified caspase-3, Z-DEVD-aminoluciferin luminescence, 60 min; inhibition, % at 12.5 µM; actives 60% (n = 6,200); AID 488918;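 active = mean inhibition above about 50%, limit read from the data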;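 also: plate controls were enzyme with DMSO for no effect and wells without caspase-3 for full effect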
Luc interf = counter-screen for SENP inhibitors: luminescence interference | shares compounds with SENP7 block | Pre-incubated SENP8/Z-RLRGG-aminoluciferin, luciferase luminescence interference | inhibition, % at 12.5 µM | actives 39% (n = 6,200);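 active = mean inhibition above about 50% when retested at one dose, limit read from the data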;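 also: plate controls were DMSO wells with completed reaction for no effect and substrate without enzyme for full effect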
The depositor's hits bear a star; i = inactive; . = no result given.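 The calls were made as follows, unless noted: active = mean inhibition above about 50% in the one-dose retest (limit read from the data); inactive = the rest.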

SMILES | SENP6 block | SENP8 block-1 | SENP8 block-2 | SENP7 block | SENP1 FRET inh | SENP8 confirm | SENP6 confirm | SENP7 conf | Casp3 select | Luc interf
Cc1ccc(-c2noc(-c3cc4ccccc4oc3=O)n2)cc1 | 18 | 0 | -448 | -5 | -5 | . | . | . | . | .
O=C(COC(=O)c1ccc([N+](=O)[O-])s1)Nc1cccc(S(=O)(=O)NC2=NCCCCC2)c1 | 65* | 61* | 19 | 37 | 5 | 80* | 87* | 45 | 10 | 1
O=C(/C=C/c1ccccc1)Nc1cccc(C(=O)O)c1 | 99* | 97* | 2 | 100* | 3 | -25 | 99* | 103* | 95* | 98*
CCOC(=O)c1cccc(NC(=O)CCS(=O)(=O)c2cccc3nsnc23)c1 | -8 | -11 | 28 | -8 | -1 | . | . | . | . | .
COc1cccc(OC)c1C(=O)NC(=O)Oc1c(F)cccc1F | 5 | -2 | 4 | 1 | 2 | . | . | . | . | .
Cc1ccc(CNC(=O)[C@H](C)N2C(=O)N3CCc4c([nH]c5ccccc45)[C@@]3(C)C2=O)cc1 | 0 | -3 | 2 | -2 | 1 | . | . | . | . | .
CCN(CC)CCNc1nc2nonc2nc1NCCN(CC)CC | -4 | -2 | 13 | 4 | -1 | . | . | . | . | .
Cn1c2ccccc2c(=O)c2ccc(NCCc3cccs3)cc21 | 68* | 66* | i | 38 | -33 | 81* | 88* | 97* | 79* | 26
CC(=O)Nc1ccc(/C=C/c2nc3ccccc3[nH]c2=O)cc1 | 13 | -8 | -184 | -3 | -24 | . | . | . | . | .
CCCC[C@@H]1Cc2[nH][nH]c(=O)c2[C@H](c2ccc(C(C)C)cc2)O1 | . | . | 13 | . | 0 | . | . | . | . | .
COc1cc(Cn2c3ccc(NC(=O)NCCc4ccccc4)cc3c(=O)n2C)ccc1F | . | . | i | . | -3 | . | . | . | . | .
O=C(Nc1ccccc1Cl)c1cccc(COc2cc(Cl)ccc2Cl)c1 | 9 | 5 | 23 | -3 | 3 | . | . | . | . | .
CC1=NN(c2ccccc2)C(=O)/C1=C/c1cccs1 | 9 | -1 | 16 | 19 | 0 | . | . | . | . | .
CCCCS/C(N)=N/N=C/c1ccccc1O | -7 | 0 | -11 | 0 | 1 | . | . | . | . | .
O=C(Nc1cccc2nsnc12)c1ccc2c(c1)OCO2 | 69* | 52* | -407 | 60* | -61 | 30 | 66* | 77* | 67* | 11
O=C(O)c1ccc(-c2noc(-c3ccc(F)cc3)n2)cc1 | 98* | 94* | 14 | 95* | 4 | 98* | 98* | 102* | 98* | 96*
Oc1ccccc1-c1cc(-c2cccc(F)c2)n[nH]1 | 93* | 88* | 10 | 88* | 4 | 95* | 95* | 100* | 64* | 74*
O=C1CCOc2cc(OCc3ccccc3)ccc21 | 94* | 88* | 8 | 95* | 1 | 94* | 94* | 101* | 94* | 93*
COc1cc(NC(=O)c2ccc(Cl)cc2)c(Cl)cc1NC(=O)c1cccnc1 | -3 | 9 | -82 | 0 | 1 | . | . | . | . | .
O=c1c2ccccc2cnn1-c1ccc(Cl)cc1 | 59* | 34 | -4 | 57* | 4 | 23 | 62* | 73* | 79* | 33
O=C(N/N=C\c1cc(Br)c(Br)o1)c1cncc(Br)c1 | -10 | -6 | -31 | -3 | 0 | . | . | . | . | .
Cc1ccnc(NC(=O)Nc2cccc(F)c2)c1 | 93* | 73* | 15 | 94* | 5 | 56* | 72* | 89* | 72* | 17
